From ChEMBL document CHEMBL1155970, “Synthesis and biological evaluation of quinic acid derivatives as anti-inflammatory agents” (Bioorg Med Chem Lett, 2009)
Calls of active or inactive are those of the source. The calls are words filed in the database; no cut-off is given here.

Assays:
[1] = tested on: Radical scavenging activity; experiment: Antioxidant activity assessed as DPPH radical scavenging activity by UV-visible spectrophotometry; assay type: functional
Summary of the method: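 DPPH stock at 0.625 mM in 50% acetone, stored at 4 °C in the dark; diluted daily to a 0.208 mM working solution. Samples in 50% acetone were mixed 1:1 with working DPPH, giving 0.104 mM DPPH initially. Mixtures were vortexed and read immediately at 515 nm against a 50% acetone blank, and remaining DPPH was calculated.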

[2] = tested on: A549; experiment: Cytotoxicity against human A549 cells after 2 hrs by MTS assay; assay type: cell-based; conditions: a549, 18 h, in the assay text read “18 hrs” for “2 hrs”
Summary of the method: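 A549SN cells were plated at 1 × 10⁴ per well and held 24 h at 37 °C, then treated in duplicate for 18 h alongside vehicle and medium-only controls. Viability was read by MTS: formazan absorbance at 490 nm after 2 h, with the media-only background subtracted.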

[3] = tested on: A549; experiment: Inhibition of human NF-kappaB in TNF-alpha-stimulated A549 cells assessed as secreted alkaline phosphatase level at 1 uM after 18 hrs; assay type: cell-based
Summary of the method: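 The A549 NF-κB–SEAP reporter line was given TNF-α (10 ng/mL) plus compound at a single concentration, with dexamethasone as positive control. Supernatant SEAP was read 18 h later by chemiluminescence. Results are expressed as % inhibition relative to TNF-α alone, mean ± standard deviation, n = 3.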

[4] = Inhibition of human NF-kappaB in TNF-alpha-stimulated A549 cells assessed as secreted alkaline phosphatase level after 18 hrs; assay type: cell-based; conditions: A549, 18 h
Summary of the method: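 Type II-like A549 cells stably carrying an NF-κB response element–SEAP reporter were plated overnight at 6 × 10⁴ cells/well. They were then stimulated with human recombinant TNF-α (10 ng/mL) together with compound. After 18 h, supernatant SEAP was measured by chemiluminescence and normalized to lysate total protein (BCA). IC50 came from dose–response curves, n = 3 separate experiments.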

| SMILES | Activity [1] | Activity [2] | Activity [3] | IC50 [4] |
| --- | --- | --- | --- | --- |
| O=C(O)[C@]1(O)C[C@@H](O)[C@@H](O)[C@H](O)C1 [QUINIC ACID] | inactive | Not Active |  |  |
| O=C(/C=C/c1ccc(O)c(O)c1)O[C@@H]1C[C@](O)(C(=O)O)C[C@@H](O)[C@H]1O | Active |  |  |  |
| O=C1O[C@H]([C@@H](O)CO)C(O)=C1O | Active |  |  |  |
| CCCNC(=O)[C@]1(O)C[C@@H](O)[C@@H](O)[C@H](O)C1 | inactive | Not Active | Active | 2.83 µM |
| CC(C)NC(=O)[C@]1(O)C[C@@H](O)[C@@H](O)[C@H](O)C1 |  |  | Active |  |
| CC(=O)O[C@@H]1C[C@](OC(C)=O)(C(=O)O)C[C@@H](OC(C)=O)[C@H]1OC(C)=O |  |  | inactive |  |
| NCCNC(=O)[C@]1(O)C[C@@H](O)[C@@H](O)[C@H](O)C1 |  |  | Active |  |
| O=C(O)/C=C/c1ccc(O)c(O)c1 | Active |  |  |  |
| CC(C)(C)OC(=O)NCCNC(=O)[C@]1(O)C[C@@H](O)[C@@H](O)[C@H](O)C1 |  |  | Active |  |
